Results published in ChEMBL document CHEMBL3102806, “1,2,4-Triazole/oxime hybrids as new strategy for nitric oxide donors: Synthesis, anti-inflammatory, ulceroginicity and antiproliferative activities” (Eur J Med Chem, 2014).

Columns and labels:
Rattus norvegicus [1] = test: Antiinflammatory activity in albino rat assessed as inhibition of carrageenan-induced paw edema at 0.28 mmol/kg, po administered 30 mins prior to carrageenan-challenge measured after 2 hrs relative to control; format: functional
Summary of the method: (§1)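 Male albino rats in groups of four were fasted 24 h with water allowed. Dosing was oral at 0.28 mmol/kg, suspended in 0.5% w/v CMC; controls got CMC alone. After 30 min, 0.1 ml of 1% carrageenan in saline went subplantar into the right hind paw and saline into the left. Paw thickness was read by caliper before and at 1–5 h. % inhibition = [(VR−VL)control−(VR−VL)treated]/(VR−VL)control ×100. Mean ± SEM, n = 4, one-way ANOVA vs control.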

Rattus norvegicus [2] = test: Antiinflammatory activity in albino rat assessed as inhibition of carrageenan-induced paw edema at 0.28 mmol/kg, po administered 30 mins prior to carrageenan-challenge measured after 4 hrs relative to control; format: functional; summary of the method: as §1
Rattus norvegicus [3] = test: Antiinflammatory activity in albino rat assessed as inhibition of carrageenan-induced paw edema at 0.28 mmol/kg, po administered 30 mins prior to carrageenan-challenge measured after 1 hr relative to control; format: functional; summary of the method: as §1
Rattus norvegicus [4] = test: Ulcerogenic activity in albino rat carrageenan-induced paw edema model assessed as ulcer index at 0.28 mmol/kg, po (reference value: 0.60 +/- 0.05); format: toxicity, organism-based; conditions: in vivo
Summary of the method: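 Rats given the compound orally at 0.28 mmol/kg, suspended in 0.5% aqueous CMC; vehicle-only control, n = 4 per group. Gastric ulcers graded by area: I (<1 mm²), II (1–3 mm²), III (>3 mm²). Ulcer index = 1×(level I count) + 2×(level II) + 3×(level III). Mean ± SEM, one-way ANOVA versus control.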

Rattus norvegicus [5] = test: Antiinflammatory activity in albino rat assessed as inhibition of carrageenan-induced paw edema at 0.28 mmol/kg, po administered 30 mins prior to carrageenan-challenge measured after 3 hrs relative to control; format: functional; summary of the method: as §1
Rattus norvegicus [6] = test: Antiinflammatory activity in albino rat assessed as inhibition of carrageenan-induced paw edema at 0.28 mmol/kg, po administered 30 mins prior to carrageenan-challenge measured after 5 hrs relative to control; format: functional; summary of the method: as §1
[7] = Induction of nitric oxide release in HCl buffer at 10^-4 M at pH 1 after 1 hr by Griess colorimetric method in presence of N-acetylcysteine; format: physicochemical; conditions: pH 1, 1 h, 100 µM
Summary of the method: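 Same Griess nitrite procedure at 10^-4 M final drug with N-acetylcysteine at 37 °C, but with 0.1 N HCl (pH 1) in place of the pH 7.4 phosphate buffer. Absorbance at 546 nm against a sodium nitrite calibration curve.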

[8] = Induction of nitric oxide release in phosphate buffer at 10^-4 M at pH 7.4 after 2 hrs by Griess colorimetric method in presence of N-acetylcysteine; format: physicochemical; conditions: pH 7.4, 2 h, 100 µM
Summary of the method: (§2)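 Final drug concentration 10^-4 M, added from DMF into 1:1 50 mM phosphate buffer (pH 7.4)/MeOH containing 5 × 10^-4 M N-acetylcysteine, at 37 °C. Nitrite read with Griess reagent after 10 min at room temperature, absorbance at 546 nm. Calibration with sodium nitrite standards (10–80 nmol/ml). Reported as mol NO per mol, n = 4 reaction mixtures.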

[9] = Induction of nitric oxide release in phosphate buffer at 10^-4 M at pH 7.4 after 6 hrs by Griess colorimetric method in presence of N-acetylcysteine; format: physicochemical; conditions: pH 7.4, 6 h, 100 µM; summary of the method: as §2
[10] = Induction of nitric oxide release in phosphate buffer at 10^-4 M at pH 7.4 after 3 hrs by Griess colorimetric method in presence of N-acetylcysteine; format: physicochemical; conditions: pH 7.4, 3 h, 100 µM; summary of the method: as §2
[11] = Induction of nitric oxide release in phosphate buffer at 10^-4 M at pH 7.4 after 1 hr by Griess colorimetric method in presence of N-acetylcysteine; format: physicochemical; conditions: pH 7.4, 1 h, 100 µM; summary of the method: as §2
[12] = Induction of nitric oxide release in phosphate buffer at 10^-4 M at pH 7.4 after 5 hrs by Griess colorimetric method in presence of N-acetylcysteine; format: physicochemical; conditions: pH 7.4, 5 h, 100 µM; summary of the method: as §2
[13] = Induction of nitric oxide release in phosphate buffer at 10^-4 M at pH 7.4 after 4 hrs by Griess colorimetric method in presence of N-acetylcysteine; format: physicochemical; conditions: pH 7.4, 4 h, 100 µM; summary of the method: as §2

| SMILES | inhibition in vivo at 280 µmol/kg (Rattus norvegicus [1]) | inhibition in vivo at 280 µmol/kg (Rattus norvegicus [2]) | inhibition in vivo at 280 µmol/kg (Rattus norvegicus [3]) | UI (Rattus norvegicus [4]) | inhibition in vivo at 280 µmol/kg (Rattus norvegicus [5]) | inhibition in vivo at 280 µmol/kg (Rattus norvegicus [6]) | Activity [7] | Activity [8] | Activity [9] | Activity [10] | Activity [11] | Activity [12] | Activity [13] |
| --- | --- | --- | --- | --- | --- | --- | --- | --- | --- | --- | --- | --- | --- |
| C=CCn1c(SCC(=O)Nc2ccc(C(C)=O)cc2)nnc1-c1ccccc1 | 52% | 70% | 48% | 9.3 | 54% | 63% | – | – | – | – | – | – | – |
| C=CCn1c(SCC(=O)Nc2ccc(C(C)=O)cc2)nnc1-c1ccc(OC)cc1 | 51% | 68% | 50% | 8.66 | 52% | 66% | – | – | – | – | – | – | – |
| C=CCn1c(SCC(=O)Nc2ccc(C(C)=O)cc2)nnc1-c1cc(OC)c(OC)c(OC)c1 | 54% | 68% | 48% | 6.49 | 55% | 64% | – | – | – | – | – | – | – |
| CCn1c(SCC(=O)Nc2ccc(C(C)=O)cc2)nnc1-c1ccccc1 | 53% | 69% | 50% | 7.12 | 56% | 66% | – | – | – | – | – | – | – |
| CCn1c(SCC(=O)Nc2ccc(C(C)=O)cc2)nnc1-c1ccc(OC)cc1 | 54% | 65% | 51% | 10.52 | 57% | 62% | – | – | – | – | – | – | – |
| CCn1c(SCC(=O)Nc2ccc(C(C)=O)cc2)nnc1-c1ccc(OC)c(OC)c1 | 59% | 69% | 56% | 3.6 | 62% | 66% | – | – | – | – | – | – | – |
| CCn1c(SCC(=O)Nc2ccc(C(C)=O)cc2)nnc1-c1cc(OC)c(OC)c(OC)c1 | 50% | 68% | 46% | 3.34 | 54% | 64% | – | – | – | – | – | – | – |
| CC(=O)c1ccc(NC(=O)CSc2nnc(-c3ccccc3)n2-c2ccccc2)cc1 | 49% | 67% | 41% | 3.38 | 62% | 63% | – | – | – | – | – | – | – |
| COc1ccc(-c2nnc(SCC(=O)Nc3ccc(C(C)=O)cc3)n2-c2ccccc2)cc1 | 42% | 63% | 29% | 5.53 | 58% | 60% | – | – | – | – | – | – | – |
| COc1cc(-c2nnc(SCC(=O)Nc3ccc(C(C)=O)cc3)n2-c2ccccc2)cc(OC)c1OC | 54% | 68% | 49% | 4.38 | 55% | 63% | – | – | – | – | – | – | – |
| C=CCn1c(SCC(=O)Nc2ccc(/C(C)=N/O)cc2)nnc1-c1ccccc1 | 63% | 73% | 61% | 0.64 | 73% | 71% | Not Active | 0.2 mol/mol | 0.15 mol/mol | 0.22 mol/mol | 0.15 mol/mol | 0.16 mol/mol | 0.24 mol/mol |
| C=CCn1c(SCC(=O)Nc2ccc(/C(C)=N/O)cc2)nnc1-c1ccc(OC)cc1 | 59% | 75% | 54% | 2.69 | 63% | 72% | Not Active | 0.17 mol/mol | 0.16 mol/mol | 0.23 mol/mol | 0.15 mol/mol | 0.23 mol/mol | 0.32 mol/mol |
| CCn1c(SCC(=O)Nc2ccc(/C(C)=N/O)cc2)nnc1-c1ccccc1 | 57% | 77% | 54% | 1.18 | 65% | 66% | Not Active | 0.17 mol/mol | 0.12 mol/mol | 0.2 mol/mol | 0.11 mol/mol | 0.14 mol/mol | 0.21 mol/mol |
| CCn1c(SCC(=O)Nc2ccc(/C(C)=N/O)cc2)nnc1-c1ccc(OC)cc1 | 58% | 73% | 54% | 1.04 | 60% | 65% | Not Active | 0.2 mol/mol | 0.23 mol/mol | 0.24 mol/mol | 0.16 mol/mol | 0.24 mol/mol | 0.29 mol/mol |
| CCn1c(SCC(=O)Nc2ccc(/C(C)=N/O)cc2)nnc1-c1ccc(OC)c(OC)c1 | 65% | 75% | 53% | 3.43 | 66% | 73% | Not Active | 0.19 mol/mol | 0.32 mol/mol | 0.25 mol/mol | 0.15 mol/mol | 0.36 mol/mol | 0.43 mol/mol |
| CCn1c(SCC(=O)Nc2ccc(/C(C)=N/O)cc2)nnc1-c1cc(OC)c(OC)c(OC)c1 | 49% | 70% | 29% | 0.83 | 70% | 61% | Not Active | 0.13 mol/mol | 0.14 mol/mol | 0.14 mol/mol | 0.12 mol/mol | 0.15 mol/mol | 0.22 mol/mol |
| COc1ccc(-c2nnc(SCC(=O)Nc3ccc(/C(C)=N/O)cc3)n2-c2ccccc2)cc1 | 56% | 69% | 45% | 1.61 | 57% | 58% | Not Active | 0.17 mol/mol | 0.23 mol/mol | 0.24 mol/mol | 0.13 mol/mol | 0.24 mol/mol | 0.29 mol/mol |
| COc1cc(-c2nnc(SCC(=O)Nc3ccc(/C(C)=N/O)cc3)n2-c2ccccc2)cc(OC)c1OC | 62% | 75% | 59% | 2.21 | 66% | 70% | Not Active | 0.14 mol/mol | 0.14 mol/mol | 0.16 mol/mol | 0.11 mol/mol | 0.15 mol/mol | 0.25 mol/mol |
| COc1ccc(-c2nnc(SCC(=O)Nc3ccc(C(C)=O)cc3)n2-c2ccccc2)cc1OC | 43% | 62% | 28% | 8.64 | 51% | 55% | – | – | – | – | – | – | – |
